Rows were chosen to be rich in hits. Some 2.2% of all compounds tested hit in one or more screens of this group.
NR2E3 ag-1: activates human NR2E3 receptor; 360,000 compounds, 0.35% hits; inhibition of corepressor binding, % at 3.98 µM; Q9Y5X4; CHO-S Gal4-NCOR/VP16-NR2E3 two-hybrid, luciferase;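 active = inhibition above the mean of all tested compounds plus 3 SD, cut at about 70% in these data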;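 also: 0% = DMSO with NR2E3 transfected cells and 100% = cells lacking NR2E3 construct; higher means lower luciferase signal from less NR2E3 corepressor binding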
Target sequence (Q9Y5X4 whole entry, looked up, the tested form may be a part): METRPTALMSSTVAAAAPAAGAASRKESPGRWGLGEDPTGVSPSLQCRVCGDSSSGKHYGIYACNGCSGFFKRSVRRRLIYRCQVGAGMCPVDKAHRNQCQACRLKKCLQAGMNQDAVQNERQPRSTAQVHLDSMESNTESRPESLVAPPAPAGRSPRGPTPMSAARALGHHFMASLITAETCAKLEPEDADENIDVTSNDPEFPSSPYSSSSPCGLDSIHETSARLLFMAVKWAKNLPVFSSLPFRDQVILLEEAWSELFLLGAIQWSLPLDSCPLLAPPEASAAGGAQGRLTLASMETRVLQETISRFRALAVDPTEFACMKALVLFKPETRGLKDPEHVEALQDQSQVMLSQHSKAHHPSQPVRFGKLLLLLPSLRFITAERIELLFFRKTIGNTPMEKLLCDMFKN
miR122 inh: inhibitors of miR-122 in Huh7 cells | Huh7 miR-122 Renilla luciferase sensor, 48 h; neutral wells = 0, positive control = 100 | activation (reporter increase), % at 12.5 µM | 340,000 compounds, 0.3% hits;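 active = mean replicate activation score at least 90 and every replicate individually at or above 90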;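 also: higher luciferase means less miR-122 activity so hits act as miR-122 inhibitors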
Jurkat NFkB inh: inhibitors of the PMA/ionomycin-induced NF-kB reporter in Jurkat cells. PMA/ionomycin-induced NF-kB luciferase reporter, luminescence. inhibition, % at 4 µM. 330,000 compounds, 0.53% hits. AID 435003; in the data active = inhibition above about 50%
FGF22 binding: binders of recombinant human FGF22 by thermal shift. Q9HCT0. SYPRO orange fluorescence; percent of sucrose octasulfate shift, DMSO zero. activity (Tm shift, normalised), % at 9.99 µM. 340,000 compounds, 1.5% hits. AID 651658;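 active = mean Tm shift, scaled 0 neutral to 100 positive control, at about 1.3% or above, every replicate too, limit read from the data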
Target sequence (Q9HCT0 whole entry, looked up): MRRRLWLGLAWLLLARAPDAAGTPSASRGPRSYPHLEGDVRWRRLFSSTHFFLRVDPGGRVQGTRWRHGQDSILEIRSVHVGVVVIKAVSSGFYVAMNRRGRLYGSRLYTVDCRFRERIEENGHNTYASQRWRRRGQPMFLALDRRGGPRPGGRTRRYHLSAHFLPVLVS
NR2E3 ag-2: NR2E3 (human) agonism | Q9Y5X4 | GST-NR2E3/biotin-RetCOR TR-FRET, 1536-well | inhibition of corepressor binding, % at 4.78 µM | 320,000 compounds, 0.12% hits | AID 2300;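 active = percent inhibition above the cutoff of mean plus 3 SD of all tested compounds, set per screening campaign, cut at about 20% in these data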;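 also: 0% = DMSO wells and 100% = biotin wells as full block of FRET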
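Test system: GST-NR2E3 and biotin-RetCOR proteins | Quantity: 1.35 nM GST-tagged NR2E3 final | Medium: Tris pH 7.5 | Also added: 7 nM biotin-RetCOR | Dosing: Compound at 4.8 µM, single dose | Timing: 5 h at 4 °C | Detection: Time-resolved FRET | Read-out basis: Percent inhibition | Benchmarks: Biotin wells as high control, 0.6% DMSO wells as low control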
697 NFkB inh: inhibitors of the PMA/ionomycin-induced NF-kB reporter in 697 B cells. 330,000 compounds, 0.33% hits. 697 B-cell NF-kB luciferase reporter, 16 h. inhibition, % at 4 µM. AID 435022; in the data active = inhibition above about 35%
* = called active by the depositor; [ ] = dose if it differs, or a comment.

Cc1ccc(OCC(=O)Nc2ccc(N3CCN(S(C)(=O)=O)CC3)cc2)cc1 was read as NR2E3 ag-1 15, Jurkat NFkB inh 8, FGF22 binding 43*, NR2E3 ag-2 2 and 697 NFkB inh 14.
O=C(CN1CCC(NC(=O)c2cccc(F)c2)CC1)NCc1cccs1 was read as NR2E3 ag-1 15, Jurkat NFkB inh 2, FGF22 binding 0, NR2E3 ag-2 -1 and 697 NFkB inh 8.
For CSc1ccc(/C=N/NC(=O)c2ccc(C)c(C)c2)cc1 the results were NR2E3 ag-1 -52, miR122 inh -3, Jurkat NFkB inh -13, NR2E3 ag-2 0 and 697 NFkB inh 1.
`CN(C)CC(=O)N[C@H]1CC[C@H](CCNC(=O)Nc2ccc(C(F)(F)F)cc2)O[C@H]1CO` gave FGF22 binding 0.
Screening CCOC(=O)C1CCN(C(=O)c2ccc3c(=O)n4nc(Nc5ccccc5OC)sc4nc3c2)CC1 returned NR2E3 ag-1 7, miR122 inh -6 and FGF22 binding 2.4*.
Screening CCc1ccc(OCCCC(=O)NCc2ccco2)cc1 returned NR2E3 ag-1 -6, miR122 inh 0, Jurkat NFkB inh -5, FGF22 binding 44*, NR2E3 ag-2 3 and 697 NFkB inh -9.
For CCc1nnc(NS(=O)(=O)c2ccc(NC(=O)C(c3ccccc3)c3ccccc3)cc2)s1 the results were NR2E3 ag-1 9, Jurkat NFkB inh -1, FGF22 binding 1.5*, NR2E3 ag-2 -2 and 697 NFkB inh 6.
CN1CCC(=NNC(=O)C(=O)NC(C)(C)C)CC1 was read as NR2E3 ag-1 -15, Jurkat NFkB inh -11, FGF22 binding 0, NR2E3 ag-2 1 and 697 NFkB inh 14.
Cc1cnc(C(=O)NCc2ccc(Cl)cc2Cl)cn1 was read as NR2E3 ag-1 11, Jurkat NFkB inh 10, FGF22 binding 43*, NR2E3 ag-2 1 and 697 NFkB inh 13.
For CCN(CC)S(=O)(=O)c1ccc(NC2=NS(=O)(=O)c3ccccc32)cc1 the results were NR2E3 ag-1 14, miR122 inh 29, Jurkat NFkB inh -6, FGF22 binding 0, NR2E3 ag-2 0 and 697 NFkB inh 2.
Screening CC1CCN(c2ccccc2NC(=S)NC(=O)C(C)(C)C)CC1 returned NR2E3 ag-1 -12, Jurkat NFkB inh 16, FGF22 binding 43*, NR2E3 ag-2 1 and 697 NFkB inh -10.
CCCCNC(=O)CSc1nc2c(sc(=S)n2-c2cc(Cl)ccc2OC)c(=O)[nH]1 was read as NR2E3 ag-1 -25, Jurkat NFkB inh 9, FGF22 binding 1.4*, NR2E3 ag-2 1 and 697 NFkB inh 1.
Screening Cc1ccc(S(=O)(=O)N[C@@H]2CC[C@H](CCNC(=O)C3CCCCC3)O[C@@H]2CO)cc1 returned miR122 inh -3[16.7 µM] and FGF22 binding 0.
Screening CN(CC(=O)Nc1ccc(F)cc1)C(=O)CSc1nc2ncc(Cl)cc2[nH]1 returned NR2E3 ag-1 14, Jurkat NFkB inh 0, FGF22 binding 43*, NR2E3 ag-2 -2 and 697 NFkB inh 17.
Screening O=C(O)c1ccc(N/N=C/c2ccc(-c3ccccc3)cc2)cc1 returned NR2E3 ag-1 -118 and FGF22 binding 43.
For N#Cc1c(-c2ccccc2)nc(SCC(=O)Nc2ccccc2F)[nH]c1=O the results were NR2E3 ag-1 -20, miR122 inh -7, FGF22 binding 1.9* and NR2E3 ag-2 14.
`CCN(CC(=O)NC1CCS(=O)(=O)C1)Cc1nc2c(Br)cc(Br)cc2c(=O)[nH]1` (configuration not stated) gave NR2E3 ag-1 -10, Jurkat NFkB inh -6, FGF22 binding 0, NR2E3 ag-2 17 and 697 NFkB inh 7.
`CCC(=O)Nc1ccc2c(c1)OC[C@H](C)N(Cc1nccs1)C[C@H](C)[C@H](OC)CN(C)C2=O` gave FGF22 binding 0.
Cc1ccc(/C=C/C(=O)O)cc1S(=O)(=O)N1CCc2ccccc2C1 was read as NR2E3 ag-1 -11, miR122 inh 1, Jurkat NFkB inh -1, FGF22 binding 43*, NR2E3 ag-2 1 and 697 NFkB inh 10.
Screening Cc1ccc(NS(=O)(=O)c2cc(C(=O)NCc3ccncc3)ccc2C)cc1 returned NR2E3 ag-1 -20, miR122 inh 117*, Jurkat NFkB inh -1, FGF22 binding 0 and 697 NFkB inh 17.
`CCCc1cc(=O)[nH]c2nnc(SCC(=O)Nc3ccc4c(c3)OCCO4)n12` gave NR2E3 ag-1 19, miR122 inh -1, Jurkat NFkB inh 9, FGF22 binding 0, NR2E3 ag-2 1 and 697 NFkB inh 17.
Cc1cc(C)cc(N(C(=O)c2sc(C)nc2C)C(C(=O)NC(C)(C)C)c2ccncc2)c1 (configuration not stated) was read as NR2E3 ag-1 -11, miR122 inh -1, Jurkat NFkB inh 9, FGF22 binding 43*, NR2E3 ag-2 -6 and 697 NFkB inh 11.
`S=c1[nH]c(-c2ccccc2)cn1/N=C/c1ccc(Br)cc1` gave NR2E3 ag-1 -27, Jurkat NFkB inh 3, FGF22 binding 43*, NR2E3 ag-2 0 and 697 NFkB inh 4.
CCN1CCN(C(=S)c2ccc(OC)cc2)CC1 was read as NR2E3 ag-1 -9, Jurkat NFkB inh 10, FGF22 binding 43*, NR2E3 ag-2 -3 and 697 NFkB inh 11.
For CC(=O)Nc1ccc(NC(=O)CSc2nnc(-c3ccco3)o2)cc1 the results were NR2E3 ag-1 -6, miR122 inh 0, Jurkat NFkB inh 2, FGF22 binding 44*, NR2E3 ag-2 1 and 697 NFkB inh 8.
For CN(C)CCCN(C(=O)c1ccc(S(=O)(=O)N(C)C)cc1)c1nc2cc3c(cc2s1)OCO3 the results were NR2E3 ag-1 -15, miR122 inh -25, Jurkat NFkB inh -14, FGF22 binding 43*, NR2E3 ag-2 2 and 697 NFkB inh 0.
Screening Cc1ccc(S(=O)(=O)Nc2c(C)ccc3nsnc23)cc1 returned NR2E3 ag-1 12, miR122 inh 138*, Jurkat NFkB inh 7, NR2E3 ag-2 -1 and 697 NFkB inh 6.
`COc1cc(-c2nc(S(=O)(=O)c3ccc(Cl)cc3)c(N3CCOCC3)o2)cc(OC)c1OC` gave NR2E3 ag-1 18, miR122 inh -2, Jurkat NFkB inh 12, NR2E3 ag-2 0 and 697 NFkB inh 28.
Screening Cc1ccc(NC(=S)/N=C(\N)Nc2nc(C)c3cc(C)c(C)cc3n2)cc1C returned NR2E3 ag-1 -13, miR122 inh -13, Jurkat NFkB inh 21, FGF22 binding 43*, NR2E3 ag-2 -1 and 697 NFkB inh -6.
For CCCc1cc(C(=O)N2CCC(N3CCC(C(=O)NC(C)C)CC3)CC2)n(C)n1 the results were NR2E3 ag-1 19, miR122 inh 0, Jurkat NFkB inh -6, FGF22 binding 44*, NR2E3 ag-2 0 and 697 NFkB inh -3.

Screening results deposited in PubChem by several laboratories.
